For data set [1], the system named is PC-12. The experiment in a line: Induction of apoptosis in rat PC12 cells assessed as length of migrated cell nucleus at 1 mM after 3 hrs by comet assay. Format: toxicity, cell-based. The conditions noted are these: pc-12, 3 h, 1000 µM. An outline of the steps: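 PC12 cells (5×10^5/well in PBS(-)) exposed to 1.0 mM final compound for 3 h at 37 °C. Cells embedded in low-melt agarose, lysed 1 h at 4 °C, then alkaline unwinding 30 min. Electrophoresed at 15 V for 30 min and stained with SYBR Green. 200 cells scored per sample under fluorescence at ×200. Whole comet length measured with an ocular micrometer.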

In data set [2] the test system is PC-12. The data set can be described thus: Cytotoxicity against rat PC12 cells assessed as effect on cell viability at 0.05 to 1 mM after 48 hrs by tetrazolium/formazan assay. The conditions noted are these: pc-12, 48 h, 1000 µM. Format: cell-based. The gist of the method: (§1)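 PC12 cells in log growth, seeded at 3×10^5 cells/mL in serum-containing DMEM. After 24 h, medium replaced with the derivative diluted in serum-free DMEM. After 48 h exposure, CCK-8 (WST tetrazolium) added for 4 h at 37 °C. A490 read and viability expressed as % of untreated control. Means ± S.E., n = 3-6. Dunnett test after ANOVA.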

Data set [3] has as its system PC-12. The data set can be described thus: Cytotoxicity against rat PC12 cells assessed as effect on cell viability at 0.01 mM after 48 hrs by tetrazolium/formazan assay. It counts as cell-based. The conditions noted are these: pc-12, 48 h, 10 µM. An outline of the steps:
as §1

Data set [4] concerns PC-12. The data set can be described thus: Cytotoxicity against rat PC12 cells assessed as effect on cell viability at 0.5 mM after 48 hrs by tetrazolium/formazan assay. The conditions noted are these: pc-12, 48 h, 500 µM.
The subject of data set [5] is PC-12. The experiment in a line: Cytotoxicity against rat PC12 cells assessed as effect on cell viability at 1 mM after 48 hrs by tetrazolium/formazan assay. The conditions noted are these: pc-12, 48 h, 1000 µM.
Data set [6] addresses T1, Amine oxidase [flavin-containing] B (Homo sapiens, UniProt P27338).
T1 sequence (P27338 whole entry): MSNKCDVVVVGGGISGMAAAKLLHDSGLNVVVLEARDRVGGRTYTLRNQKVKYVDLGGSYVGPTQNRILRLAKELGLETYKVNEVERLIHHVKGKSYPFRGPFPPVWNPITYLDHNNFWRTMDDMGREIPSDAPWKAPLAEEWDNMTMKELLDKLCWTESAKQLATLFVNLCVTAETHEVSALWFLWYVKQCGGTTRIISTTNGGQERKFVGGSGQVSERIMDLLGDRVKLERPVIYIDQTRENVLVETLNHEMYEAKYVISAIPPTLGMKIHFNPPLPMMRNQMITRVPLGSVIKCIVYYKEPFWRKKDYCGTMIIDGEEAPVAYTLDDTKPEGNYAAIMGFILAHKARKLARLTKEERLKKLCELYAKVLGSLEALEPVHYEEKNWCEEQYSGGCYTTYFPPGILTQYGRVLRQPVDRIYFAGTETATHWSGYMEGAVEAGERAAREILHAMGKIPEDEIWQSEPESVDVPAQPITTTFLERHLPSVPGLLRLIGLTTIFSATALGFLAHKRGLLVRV
The data set can be described thus: Inhibition of MAOB at 100 nM after 60 mins using benylamine as substrate relative to control. The conditions noted are these: 1 h. Also on record: scale not given: the % may be the effect or the level left.

Data set [7] has as its target T2, Amine oxidase [flavin-containing] A (Homo sapiens, UniProt P21397).
T2 sequence (P21397 whole entry): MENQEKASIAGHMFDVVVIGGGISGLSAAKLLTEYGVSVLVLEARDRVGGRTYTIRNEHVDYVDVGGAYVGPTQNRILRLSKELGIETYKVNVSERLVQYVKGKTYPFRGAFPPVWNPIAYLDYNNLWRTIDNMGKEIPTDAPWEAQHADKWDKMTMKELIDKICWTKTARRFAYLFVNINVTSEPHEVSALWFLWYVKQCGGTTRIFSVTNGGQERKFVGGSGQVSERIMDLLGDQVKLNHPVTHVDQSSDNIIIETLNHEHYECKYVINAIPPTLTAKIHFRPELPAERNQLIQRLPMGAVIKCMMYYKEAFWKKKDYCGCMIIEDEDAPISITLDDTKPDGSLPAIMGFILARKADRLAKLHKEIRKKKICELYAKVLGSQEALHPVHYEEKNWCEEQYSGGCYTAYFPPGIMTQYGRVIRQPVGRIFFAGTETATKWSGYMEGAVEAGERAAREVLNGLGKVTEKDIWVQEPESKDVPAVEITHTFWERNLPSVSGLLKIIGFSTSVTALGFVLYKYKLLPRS
The data set can be described thus: Inhibition of MAOA at 100 nM after 60 mins using tyramine as substrate relative to control. Also on record: scale not given: the % may be the effect or the level left. The conditions noted are these: 1 h. The gist of the method:
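MAO-A enzyme (10 µg/mL) incubated with 0.5 mM tyramine and 100 nM compound for 60 min at 37 °C. H2O2 formed was detected with a peroxidase-coupled fluorogenic kit (ex 530/em 590 nm). Activity expressed as % of vehicle control. Means ± S.E., n = 8.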

Data set [8] deals with T1, Amine oxidase [flavin-containing] B. The data set can be described thus: Inhibition of MAOB at 100 nM after 60 mins using tyramine as substrate relative to control. Also on record: scale not given: the % may be the effect or the level left. The conditions noted are these: 1 h.

With `c1ccc2c(c1)CCNC2C1CCCCC1` (stereo unspecified), the Activity was 120 um in the data set on PC-12 [1], “Toxic” in the data set with PC-12 [2], “Non-toxic” in the data set with PC-12 [3] and “Toxic” with PC-12 [4].

For `CCCCCC1NCCc2ccccc21` (stereo unspecified), the Activity result in the data set with PC-12 [5] and in the data set with PC-12 [4] was “Toxic” each time.

Take `CCCCCCC1NCCc2ccccc21` (stereo unspecified): the Activity result with PC-12 [5] was “Toxic”; with PC-12 [1] it was 150 um; with PC-12 [2] it was “Toxic”; with PC-12 [3], “Non-toxic”; with PC-12 [4] it was “Toxic”.

Regarding `CCCCC1NCCc2ccccc21` (stereo unspecified), the Activity result in the data set with PC-12 [5] and in the data set with PC-12 [4] was “Toxic” in each case.

Turning to `c1ccc2c(c1)CCNC2C1CCCC1` (stereo unspecified), the Activity entry with PC-12 [3] is listed as “Non-toxic”; with PC-12 [4], “Toxic”.

For the compound `C#CCN1CCc2ccccc2C1C` (stereo unspecified), the Activity at 0.1 µM stood at 99.4% in data set [6], 97.5% in data set [7] and 101% in data set [8].

As for `C#CCN1CCc2ccccc2C1C1CC1` (stereo unspecified), the Activity at 0.1 µM turned out to be 97.5% in data set [6], 96.2% in data set [7] and 98.4% in data set [8].

In the case of `c1ccc2c(c1)CCNC2C1CC1` (stereo unspecified), the Activity result with PC-12 [3] is “Non-toxic”; with PC-12 [4], “Toxic”.

As to `C[n+]1ccc(-c2ccccc2)cc1.[Cl-]`, the Activity in the data set with PC-12 [1] turned out to be 60 um.

Consider `CCC1NCCc2ccccc21` (stereo unspecified), for which the Activity entry with PC-12 [5] and with PC-12 [4] was “Toxic” each time.

As for `CCCC1NCCc2ccccc21` (stereo unspecified), the Activity result in the data set on PC-12 [5] and in the data set on PC-12 [4] was “Toxic” throughout.

Take `c1ccc2c(c1)CCNC2C1CCC1` (stereo unspecified): the results for the Activity entry in the data set with PC-12 [3] and in the data set on PC-12 [4] were “Non-toxic” and “Toxic”, respectively.

Consider `C#CCN(C)[C@H](C)Cc1ccccc1` [SELEGILINE], for which the Activity at 0.1 µM in data set [7] is 94.2%.
